Data: ChEMBL document CHEMBL1828587, “Pyrazolo[1,5-a]pyrimidines, triazolo[1,5-a]pyrimidines and their tricyclic derivatives as corticotropin-releasing factor 1 (CRF₁) receptor antagonists” (Bioorg Med Chem, 2011)
Activity calls are given as the source filed them. No cut-off for these calls is given here.

Assays:
[1] = target: T1, Corticotropin-releasing factor receptor 1 (Homo sapiens, UniProt P34998); assay: Antagonist activity at human CRF1 receptor expressed in CHO-K1 cells assessed as inhibition of CRF-induced cAMP accumulation after 15 mins by cAMP enzyme immunoassay; assay type: functional, cell-based
T1 sequence (P34998 whole entry): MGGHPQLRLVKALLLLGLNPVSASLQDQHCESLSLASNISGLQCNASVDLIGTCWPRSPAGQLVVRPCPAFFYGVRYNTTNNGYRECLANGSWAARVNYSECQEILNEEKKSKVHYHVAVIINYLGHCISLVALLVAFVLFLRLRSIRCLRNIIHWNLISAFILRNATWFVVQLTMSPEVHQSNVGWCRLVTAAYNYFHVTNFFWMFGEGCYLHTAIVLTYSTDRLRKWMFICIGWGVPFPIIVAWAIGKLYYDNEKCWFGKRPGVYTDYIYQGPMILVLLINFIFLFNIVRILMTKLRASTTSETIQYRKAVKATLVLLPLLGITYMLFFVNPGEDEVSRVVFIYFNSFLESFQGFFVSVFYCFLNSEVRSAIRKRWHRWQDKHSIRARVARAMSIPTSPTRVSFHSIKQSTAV
Procedure, shortened: (§1)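 CRF1-expressing CHO-K1 cells seeded at 1×10^4 cells/well and cultured overnight. Cells were washed with F-12 and preincubated 10 min at 37 °C in F-12 containing 1 mmol/l IBMX. Test compound (1–10000 nmol/l) was then added together with CRF (10 nmol/l in the added medium). After 15 min at 37 °C, intracellular cAMP was measured by enzyme immunoassay. IC50 was taken from concentration–response curves.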

[2] = target: T1, Corticotropin-releasing factor receptor 1; assay: Displacement of [125I]-CRF from human CRF1 receptor expressed in CHO-K1 cells after 2 hrs by gamma counting; assay type: cell-based
Procedure, shortened: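 Crude membranes were made from CRF1-expressing CHO-K1 cells in 50 mmol/l Tris-HCl with 10 mmol/l MgCl, 2 mmol/l EDTA and aprotinin. Membranes were incubated with 125I human/rat CRF (0.5 nmol/l solution added) and test compound (1~10000 nmol/L) for 2 h at room temperature. Bound and free ligand were separated by centrifugation and the pellet washed with PBS/0.01% Triton X-100, then gamma-counted. Nonspecific binding was defined with 1 µmol/l unlabeled CRF. IC50 was taken from concentration–response curves.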

[3] = Half life in rat at 10 mg/kg, po; assay type: ADME, organism-based; set-up: dose 10 mg/kg, route oral; details: in vivo
Procedure, shortened: (§2)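 Fasted male rats (n = 4) received 1 mg/kg iv in saline/30% HP-β-CD or 10 mg/kg po in saline/0.5% MC. Jugular blood was sampled up to 72 h, and plasma obtained by centrifugation and stored at -70 °C. AUC, Cmax, Tmax, T1/2, Vss and CL were derived from plasma concentration–time courses. F = dose-normalized AUCpo/AUCiv ×100.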

[4] = Half life in rat at 1 mg/kg, iv; assay type: ADME, organism-based; set-up: dose 1 mg/kg, route intravenous; details: in vivo; procedure, shortened: as §2
[5] = Oral bioavailability in rat at 10 mg/kg; assay type: ADME, organism-based; details: in vivo; procedure, shortened: as §2
[6] = Total clearance in rat at 1 mg/kg, iv; assay type: ADME, organism-based; set-up: dose 1 mg/kg, route intravenous; details: in vivo; procedure, shortened: as §2
[7] = target: T2, Corticotropin-releasing factor receptor 1 (Rattus norvegicus, UniProt P35353); assay: Antagonist activity at rat CRF1 receptor expressed in CHO-K1 cells assessed as inhibition of CRF-induced cAMP accumulation after 15 mins by cAMP enzyme immunoassay; assay type: functional, cell-based; procedure, shortened: as §1
T2 sequence (P35353 whole entry): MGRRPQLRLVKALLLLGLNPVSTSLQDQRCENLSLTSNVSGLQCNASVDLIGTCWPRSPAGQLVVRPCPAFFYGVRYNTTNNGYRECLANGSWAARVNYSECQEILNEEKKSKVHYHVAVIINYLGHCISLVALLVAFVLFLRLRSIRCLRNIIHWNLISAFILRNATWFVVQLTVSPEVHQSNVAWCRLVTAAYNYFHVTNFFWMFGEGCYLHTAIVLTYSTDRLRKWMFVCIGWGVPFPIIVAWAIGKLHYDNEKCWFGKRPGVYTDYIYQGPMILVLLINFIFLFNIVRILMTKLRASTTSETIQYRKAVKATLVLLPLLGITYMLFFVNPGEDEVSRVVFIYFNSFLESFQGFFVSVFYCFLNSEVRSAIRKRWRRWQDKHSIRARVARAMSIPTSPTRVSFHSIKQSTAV

Rattus norvegicus = assay: Anxiolytic activity against swim-stress-induced anxiety like behavior in Sprague-Dawley rat assessed as increase in spent time in open arms at 10 mg/kg, po administered 1 hr before stress-challenge by elevated plus-maze test; assay type: functional, organism-based; set-up: dose 10 mg/kg
Procedure, shortened: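 Male Sprague-Dawley rats (230–280 g) were dosed orally with compound in 0.5% MC, and tested 1 h after dosing. Rats were then placed on the elevated plus-maze (50 cm high) and video-tracked for 5 min for time in and entries into open arms. Results are mean ± S.E., n=16; vehicle vs drug by Dunnett test.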

[8] = Ratio of drug level in brain to plasma in rat at 10 mg/kg, po after 1 hr; assay type: ADME, organism-based; set-up: dose 10 mg/kg, route oral; details: read-out: BPR
Procedure, shortened: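 Rats were dosed orally at 10 mg/kg. Kp was calculated as brain content divided by plasma concentration, 1.0 h after dosing.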

[9] = AUC (0 to infinity) in rat at 1 mg/kg, iv; assay type: ADME, organism-based; set-up: dose 1 mg/kg, route intravenous, time infinity; details: plasma
Procedure, shortened: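 Single iv dose of 1 mg/kg in saline containing 30% HP-β-CD (w/v), given to fasted male rats (n = 4). Plasma stored at -70 °C. AUC derived from the plasma concentration time course.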

[10] = Cmax in rat at 10 mg/kg, po; assay type: ADME, organism-based; set-up: dose 10 mg/kg, route oral; details: in vivo; procedure, shortened: as §2
[11] = Volume of distribution at steady state in rat at 1 mg/kg, iv; assay type: ADME, organism-based; set-up: dose 1 mg/kg, route intravenous; details: in vivo, read-out: Vdss; procedure, shortened: as §2
[12] = Tmax in rat at 10 mg/kg, po; assay type: ADME, organism-based; set-up: dose 10 mg/kg, route oral; details: in vivo; procedure, shortened: as §2
[13] = AUC (0 to infinity) in rat at 10 mg/kg, po; assay type: ADME, organism-based; set-up: time infinity, dose 10 mg/kg, route oral; details: plasma
Procedure, shortened: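 Single oral dose of 10 mg/kg in saline containing 0.5% MC (w/v), given to fasted male rats (n = 4). Heparinized jugular vein blood taken at 1, 2, 4, 6, 8, 24, 48, 72 h. Plasma stored at -70 °C. AUC to infinity derived from the plasma concentration time course.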

Structure (SMILES)	EC50 [1]	IC50 [2]	further results
CCC(CC)n1ccc2c(Cc3c(C)cc(C)cc3C)nc3ccnn3c21	32.2 nM	7.1 nM	–
CCCN(CCC)c1cc(N(C)c2ccc(OC)cc2Cl)nc2nccn12	–	67 nM	–
CCCN(CCC)c1cc(N(CC2CC2)c2ccc(OC)cc2Cl)nc2ccnn12	–	213 nM	–
CCCN(CCC)c1cc(N(C)c2ccc(OC)cc2Cl)nc2ncnn12	889 nM	33 nM	–
CCC(CC)Nc1cc(N(C)c2ccc(OC)cc2Cl)nc2ncnn12	367 nM	42 nM	–
CCc1ccc(Oc2nc3ccnn3c3c2ccn3C(CC)CC)c(OC)c1	5.6 nM	7 nM	–
CCc1cc(Cl)ccc1Nc1nc2ccnn2c2c1ccn2C(CC)CC	3.9 nM	4.7 nM	–
CCCN(CCC)c1cc(N(CC)c2ccc(OC)cc2Cl)nc2nccn12	76 nM	42 nM	–
CCC(CC)Nc1cc(Nc2ccc(OC)cc2Cl)nc2ccnn12	113 nM	14 nM	–
CCc1cc(OC)ccc1Nc1nc2ccnn2c2c1ccn2C(CC)CC	3.5 nM	2.4 nM	–
CCC(CC)n1ccc2c(Nc3ccc(OC)cc3Cl)nc3ccnn3c21	0.7 nM	3.2 nM	–
CCC(CC)n1ccc2c(Nc3c(C)cc(C)cc3C)nc3ccnn3c21	4.1 nM	6.1 nM	–
CCC(CC)Nc1c(C)c(Nc2ccc(OC)cc2Cl)nc2ncnn12	58 nM	16 nM	–

Second part, led by results:

EC50 [1]	IC50 [2]	Structure (SMILES)	further results
8.6 nM	4.2 nM	CCCN(CCC)c1c(CC)c(Nc2ccc(OC)cc2Cl)nc2ccnn12	–
53 nM	61 nM	CCCN(CCC)c1cc(Nc2ccc(OC)cc2Cl)nc2ccnn12	–
18.6 nM	31.6 nM	CCCN(CCC)c1cc(N(CC)c2ccc(OC)cc2Cl)nc2ccnn12	–
–	308 nM	CCCN(CCC)c1c(C2CCCC2)c(Nc2ccc(OC)cc2Cl)nc2ccnn12	–
28.9 nM	4.4 nM	C=CCN(c1cc(N(CCC)CCC)n2nccc2n1)c1ccc(OC)cc1Cl	–
95 nM	32 nM	CCCc1c(Nc2ccc(OC)cc2Cl)nc2ccnn2c1N(CCC)CCC	–
7.4 nM	7.4 nM	CCC(CC)Nc1c(C)c(Nc2ccc(OC)cc2Cl)nc2ccnn12	–
883 nM	13 nM	CCCN(CCC)c1c(OC)c(Nc2ccc(OC)cc2Cl)nc2ccnn12	–
26 nM	20 nM	CCCN(CCC)c1nc(N(C)c2ccc(OC)cc2Cl)nc2ccnn12	–
9 nM	8 nM	CCCN(CCC)c1c(C)c(Nc2ccc(OC)cc2Cl)nc2ncnn12	–
–	340 nM	CCCCc1c(Nc2ccc(OC)cc2Cl)nc2ccnn2c1N(CCC)CCC	–
234 nM	113 nM	CCCN(CCC)c1c(C(C)C)c(Nc2ccc(OC)cc2Cl)nc2ccnn12	–
856 nM	76.7 nM	C=C(C)CN(c1cc(N(CCC)CCC)n2nccc2n1)c1ccc(OC)cc1Cl	–
75.7 nM	418 nM	CCCN(CCC)c1cc(N(CCC)c2ccc(OC)cc2Cl)nc2ccnn12	–
4 nM	8 nM	CCCN(CCC)c1c(C)c(Nc2ccc(OC)cc2Cl)nc2ccnn12	half-life [3]: 3.4 h; half-life [4]: 1.7 h; bioavailability [5]: 16%; clearance [6]: 186 mL/min/kg; EC50 [7]: 81 nM; Activity (Rattus norvegicus): Active; Kp at 1 h [8]: 6.2; AUC(0-inf) [9]: 96 ng·h/mL; Cmax [10]: 27.4 ng/mL; Vd [11]: 14.4 L/kg; Tmax [12]: 4 h; AUC(0-inf) [13]: 153 ng·h/mL
46 nM	12 nM	CCCN(CCC)c1c(C)c(Nc2ccc(OC)cc2Cl)nc2nccn12	–
97 nM	20 nM	CCCN(CCC)c1cc(N(C)c2ccc(OC)cc2Cl)nc2ccnn12	–
–	680 nM	CCCN(CCC)c1cc(N(CCOC)c2ccc(OC)cc2Cl)nc2ccnn12	–
4.4 nM	15 nM	CCCN(CCC)c1cc(N(COC)c2ccc(OC)cc2Cl)nc2ccnn12	–
